Source: ChEMBL document CHEMBL1828539, “Development of a novel furocoumarin derivative inhibiting NF-κB dependent biological functions: design, synthesis and biological effects” (Eur J Med Chem, 2011)
The source made the active and inactive calls. The calls are words filed in the database; no cut-off is given here.

Key:
[1] = Inhibition of NF-KB p50 subunit/DNA interaction after 20 mins by EMSA
Outline: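 Human NF-κB p50 protein (10 ng) preincubated 20 min at room temperature with varying compound concentrations in buffer TF plus 5% glycerol, 1 mM DTT. Then 0.25 ng 32P-labeled double-stranded NF-κB consensus oligo (5'-CGC TGG GGA CTT TCC ACG G-3') added for 20 min more. Complexes resolved on 6% polyacrylamide gel in 0.25× TBE at 200 V; autoradiography.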

[2] = Inhibition of reconstituted NF-KB p50-p65 heterodimer/DNA interaction after 20 mins by EMSA
Outline: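 p50 (10 ng) plus p65 (10 ng) human NF-κB proteins preincubated 20 min at room temperature with varying compound concentrations in buffer TF, 5% glycerol, 1 mM DTT. 0.25 ng 32P-labeled NF-κB site oligo then added for a further 20 min. Bound and free probe separated on 6% native polyacrylamide gel (0.25× TBE, 200 V); autoradiography.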

IB3-1 [3] = test: Inhibition of NFkappa B in human IB3-1 cells assessed as inhibition of TNF-alpha-induced IL8 protein release at 10 uM after 24 hrs relative to control; assay type: cell-based
Outline: (§1)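 IB3-1 CF cells in LHC-8 with 5% FBS treated 24 h with compound plus TNF-α (80 ng/ml). IL-8 released into the culture supernatant measured by singleplex bead immunoassay (Bio-Plex): sample incubated with anti-IL-8 beads, then detection antibody, then streptavidin-phycoerythrin, read against cytokine standards as pg/ml; n = 3.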

IB3-1 [4] = test: Inhibition of NFkappa B in human IB3-1 cells assessed as inhibition of TNF-alpha-induced IL8 mRNA accumulation at 30 uM after 24 hrs by RT-PCR analysis relative to control; assay type: cell-based
Outline: (§2)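 IB3-1 CF bronchial cells (ΔF508/W1282X, adeno12/SV40-immortalized) grown in LHC-8 with 5% FBS, without gentamycin, at 37 °C. Exposed to compound and TNF-α (80 ng/ml) for 24 h. Total RNA extracted with TRIzol, oligo(dT)-primed AMV reverse transcription, then 40-cycle real-time PCR with IL-8 primers. IL-8 mRNA expressed relative to uninduced IB3-1 cells; n = 3.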

IB3-1 [5] = test: Inhibition of NFkappa B in human IB3-1 cells assessed as inhibition of TNF-alpha-induced IL8 mRNA accumulation at 50 uM after 24 hrs by RT-PCR analysis relative to control; assay type: cell-based; outline: as §2
IB3-1 [6] = test: Inhibition of NFkappa B in human IB3-1 cells assessed as inhibition of TNF-alpha-induced IL8 protein release at 50 uM after 24 hrs relative to control; assay type: cell-based; outline: as §1
IB3-1 [7] = test: Inhibition of NFkappa B in human IB3-1 cells assessed as inhibition of TNF-alpha-induced IL8 mRNA accumulation at 10 uM after 24 hrs by RT-PCR analysis relative to control; assay type: cell-based; outline: as §2
IB3-1 [8] = test: Inhibition of NFkappa B in human IB3-1 cells assessed as inhibition of TNF-alpha-induced IL8 protein release at 30 uM after 24 hrs relative to control; assay type: cell-based; outline: as §1

inhibition [1]	inhibition [2]	SMILES	inhibition (IB3-1 [3])	inhibition (IB3-1 [4])	inhibition (IB3-1 [5])	inhibition (IB3-1 [6])	inhibition (IB3-1 [7])	inhibition (IB3-1 [8])
Active	Active	Cc1c(CC(=O)N[C@@H](Cc2ccccc2)C(=O)O)c(=O)oc2cc3occ(C(C)(C)C)c3cc12						
	Active	Cc1c(CC(=O)NC(Cc2ccccc2)C(=O)O)c(=O)oc2c(C)c3occ(C(C)(C)C)c3cc12 (racemic)	inactive	Active	Active	Active	inactive	Active
Active	Active	Cc1c(CC(=O)NC(Cc2ccccc2)C(=O)O)c(=O)oc2cc3occ(C(C)(C)C)c3cc12 (racemic)						
